Measured values as given in ChEMBL document CHEMBL1806481, “Synthesis and anti-inflammatory activity of novel biscoumarin-chalcone hybrids” (Bioorg Med Chem Lett, 2011).
Calls of active or inactive are those of the source. The rule behind the calls is not given here.

Key:
[1] = Antioxidant activity assessed as inhibition non-enzymatic reactants generated hydroxyl radical production at 200 ug/ml after 90 mins by spectrophotometry; assay type: functional
In short: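 Hydroxyl radicals were generated non-enzymatically from deoxyribose (2.8 mM), FeSO4·7H2O (2 mM), sodium ascorbate (2.0 mM) and H2O2 (2.8 mM) in 50 mM KH2PO4 buffer, pH 7.4. Final volume was 2.5 mL, with or without test compound at 200 µg/mL. Mixtures were incubated at 37 °C for 90 min, MDA formed was measured, and mannitol was the standard. Values are mean SD of six.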

Rattus norvegicus [2] = assay: Antiinflammatory activity in albino rat assessed as inhibition of carrageenin-induced paw oedema at 100 mg/kg, po after 3 hrs by plethysmographic analysis relative to control; assay type: functional
In short: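 Rats received 100 mg/kg po. Oedema was induced by subplantar injection of 0.1 ml of 1% carrageenin into one hind paw. Paw volume was measured plethysmographically immediately after the injection and at 3 h. The volume difference gave the oedema, and percent inhibition was calculated against the control group. Ibuprofen was the reference at an equivalent dose.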

[3] = Antioxidant activity assessed as inhibition of xanthine-xanthine oxidase generated superoxide anion radical production assessed as formazone formation at 200 ug/ml after 30 mins by spectrophotometric analysis; assay type: functional
In short: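 Superoxide generation was run with and without compound at 200 µg/mL. Fractions were sonicated in phosphate buffer, and mixtures were incubated at 37 °C for 30 min. The reaction was stopped with glacial acetic acid, and formazone formed was measured spectrophotometrically. Allopurinol was the standard, and values are mean SD of six.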

[4] = Toxicity in albino rat assessed as survival at 100 mg/kg, po; assay type: organism-based; parameters: dose 100 mg/kg, route oral; details: in vivo, read-out: Activity
In short: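 Albino rats were dosed orally in the carrageenin hind-paw oedema study. Survival was recorded, and animals were examined macroscopically and by autopsy.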

Rattus norvegicus [5] = assay: Toxicity in albino rat at 100 mg/kg, po by macroscopic analysis; details: in vivo
Rattus norvegicus [6] = assay: Toxicity in albino rat at 100 mg/kg, po by autopsy; assay type: organism-based; parameters: dose 100 mg/kg, route oral; details: in vivo
[7] = Antioxidant activity assessed as inhibition microsomal lipid peroxidation at 200 ug/ml by thiobarbituric acid test; assay type: functional; details: Microsome
In short: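 Microsomal lipid peroxidation was measured with compound at 200 µg/mL and read as nmol MDA formed per mg protein. α-Tocopherol at 100 µg/mL was the standard. Values are mean SD of six.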

[8] = Antiinflammatory activity in whole blood assessed as inhibition of LPS-induced TNFalpha production; assay type: functional, tissue-based
[9] = Antiinflammatory activity in whole blood assessed as inhibition of LPS-induced TNFalpha production at 200 ug/ml; assay type: functional
[10] = Antiinflammatory activity in whole blood assessed as inhibition of LPS-induced TNFalpha production at 400 ug/ml; assay type: functional
[11] = Antioxidant activity assessed as inhibition microsomal lipid peroxidation at 100 ug/ml by thiobarbituric acid test; assay type: functional; details: Microsome
[12] = Antioxidant activity assessed as inhibition non-enzymatic reactants generated hydroxyl radical production at 100 ug/ml after 90 mins by spectrophotometry; assay type: functional
[13] = Antioxidant activity assessed as inhibition of xanthine-xanthine oxidase generated superoxide anion radical production assessed as formazone formation at 20 ug/ml after 30 mins by spectrophotometric analysis; assay type: functional
In short: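 Reaction mixtures in phosphate buffer incubated at 37 °C for 30 min, then stopped with 0.5 mL glacial acetic acid. Superoxide quantified as formazone formed (nmol/min), read spectrophotometrically. Mean SD of six values.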

Question: Which results are given for `CCOC(=O)c1cc2cc(/C=C/C(=O)c3cccs3)c3c(ccc4c(C)cc(=O)oc43)c2oc1=O`?
Answer: inhibition [1]: 26%; inhibition in vivo at 100 mg/kg (Rattus norvegicus [2]): 8.77%; inhibition [3]: 24%; survival [4]: 80%; Activity (Rattus norvegicus [5]): Non-toxic; Activity (Rattus norvegicus [6]): Non-toxic; inhibition [7]: 27%

Question: With `COC(=O)c1cc2cc(/C=C/C(=O)c3cccs3)c3c(ccc4c(C)cc(=O)oc43)c2oc1=O` as the molecule, how does the inhibition in vivo at 100 mg/kg (Rattus norvegicus [2]) read?
Answer: 3.5%

Question: And the survival [4]?
Answer: 80%

Question: And the Activity (Rattus norvegicus [5])?
Answer: Non-toxic

Question: And the Activity (Rattus norvegicus [6])?
Answer: Non-toxic

Question: With `COC(=O)c1cc2cc(/C=C/C(=O)c3ccc(C)cc3)c3c(ccc4c(C)cc(=O)oc43)c2oc1=O` as the molecule, how does the inhibition (Rattus norvegicus [2]) read?
Answer: inactive

Question: Which results are given for `COC(=O)c1cc2cc(/C=C/C(=O)c3ccccc3)c3c(ccc4c(C)cc(=O)oc43)c2oc1=O`?
Answer: inhibition [1]: 27%; inhibition in vivo at 100 mg/kg (Rattus norvegicus [2]): 33%; inhibition [8]: Dose-dependent effect; inhibition at 200 µg/mL [9]: 4%; inhibition [3]: 29%; inhibition at 400 µg/mL [10]: 21%; inhibition [7]: 23%

Question: For `Cc1c(C)c2c(c(C)c1O)CC[C@@](C)(CCC[C@H](C)CCC[C@H](C)CCCC(C)C)O2`, which inhibition [11] is on record?
Answer: 41%

Question: Which inhibition in vivo at 100 mg/kg (Rattus norvegicus [2]) does the source give for `CC(=O)c1cc2cc(/C=C/C(=O)c3ccco3)c3c(ccc4c(C)cc(=O)oc43)c2oc1=O` here?
Answer: 26%

Question: And the inhibition [8]?
Answer: Dose-dependent effect

Question: What about the inhibition at 200 µg/mL [9] of the same molecule?
Answer: 25%

Question: And the inhibition at 400 µg/mL [10]?
Answer: 43%

Question: Which results are given for `CCOC(=O)c1cc2cc(/C=C/C(=O)c3ccco3)c3c(ccc4c(C)cc(=O)oc43)c2oc1=O`?
Answer: inhibition [1]: 21%; inhibition in vivo at 100 mg/kg (Rattus norvegicus [2]): 13%; inhibition [3]: 30%; survival [4]: 80%; Activity (Rattus norvegicus [5]): Non-toxic; Activity (Rattus norvegicus [6]): Non-toxic; inhibition [7]: 24%

Question: With `OC[C@@H](O)[C@@H](O)[C@H](O)[C@H](O)CO` as the molecule, how does the inhibition [12] read?
Answer: 40%

Question: Which inhibition [13] does the source give for `Oc1ncnc2[nH]ncc12` here?
Answer: 42%

Question: For `CCOC(=O)c1cc2cc(/C=C/C(=O)c3ccc(C)cc3)c3c(ccc4c(C)cc(=O)oc43)c2oc1=O`, which inhibition (Rattus norvegicus [2]) is on record?
Answer: inactive

Question: Which inhibition (Rattus norvegicus [2]) does the source give for `COC(=O)c1cc2cc(/C=C/C(=O)c3ccco3)c3c(ccc4c(C)cc(=O)oc43)c2oc1=O` here?
Answer: inactive

Question: Which inhibition in vivo at 100 mg/kg (Rattus norvegicus [2]) does the source give for `CC(=O)c1cc2cc(/C=C/C(=O)c3ccc(C)cc3)c3c(ccc4c(C)cc(=O)oc43)c2oc1=O` here?
Answer: 29%

Question: And the inhibition [8]?
Answer: Dose-dependent effect

Question: What about the inhibition at 200 µg/mL [9] of the same molecule?
Answer: 33%

Question: And the inhibition at 400 µg/mL [10]?
Answer: 47%

Question: For `CCOC(=O)c1cc2cc(/C=C/C(=O)c3ccccc3)c3c(ccc4c(C)cc(=O)oc43)c2oc1=O`, which inhibition (Rattus norvegicus [2]) is on record?
Answer: inactive

Question: Which inhibition in vivo at 100 mg/kg (Rattus norvegicus [2]) does the source give for `CC(C)Cc1ccc(C(C)C(=O)O)cc1` (stereo unspecified) [IBUPROFEN] here?
Answer: 59.5%
